Screening data from PubChem BioAssay.
OX1R antag-1: antagonists of human orexin 1 receptor (OX1R); Orexin/Hypocretin receptor type 1 (Homo sapiens), O43613; OX1R-expressing cells, FRET antagonist read-out; inhibition, % at 6.6 µM; 330,000 compounds, 1.8% hits; in the data active = inhibition mostly above about 38%, no sharp cut-off; inactive = mostly below about 40%
Target sequence (O43613 whole entry, looked up): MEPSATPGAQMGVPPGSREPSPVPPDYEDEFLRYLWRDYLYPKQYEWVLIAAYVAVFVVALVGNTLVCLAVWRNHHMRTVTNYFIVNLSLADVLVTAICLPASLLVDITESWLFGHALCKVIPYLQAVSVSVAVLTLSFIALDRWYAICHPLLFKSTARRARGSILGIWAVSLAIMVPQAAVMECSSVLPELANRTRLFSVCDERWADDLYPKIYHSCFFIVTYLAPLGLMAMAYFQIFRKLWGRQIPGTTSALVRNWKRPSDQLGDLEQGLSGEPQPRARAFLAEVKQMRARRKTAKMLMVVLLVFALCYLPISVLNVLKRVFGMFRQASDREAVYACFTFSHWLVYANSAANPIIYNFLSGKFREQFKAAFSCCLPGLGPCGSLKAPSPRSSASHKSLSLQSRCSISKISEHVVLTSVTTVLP
MPTP inh: mitochondrial permeability transition pore inhibitors, primary screen, biochemical, isolated mouse mitochondria, absorbance; Ca2+ swelling absorbance, 30 min; 360,000 compounds, 1.4% hits; inhibition, % at 10 µM; AID 602449, 2012;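 active = inhibition of 50% or more, scaled per plate between neutral and stimulator controls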
OX1R antag-2: OX1R (HCRTR1) antagonists, primary screen, fluorescence, CHO/OX1R cells, Fluo-8 calcium, orexin A; Orexin/Hypocretin receptor type 1 (Homo sapiens), O43613; Fluo-8 calcium fluorescence; inhibition, % at 5 µM; 330,000 compounds, 0.43% hits; AID 434989, 2010;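 active = inhibition above its plate's threshold, mean inhibition of all tested compounds on the plate plus 3 SD, cut at about 37% in these data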
GPR7 antag: GPR7 receptor antagonists, primary screen, cell-based, fluorescence, single concentration. GPR7-expressing cells, fluorescence antagonist assay. 290,000 compounds, 1.1% hits. inhibition, % at 4.4 µM. AID 1861, 2009; in the data active = inhibition above about 16%, passing the limit was not always enough;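 also: cells stimulated with the agonist NPW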
CHO parental Ca: ATP-evoked calcium signal inhibitors, parental CHO, primary screen, counter-screen for OX1R antagonist project, cell-based, fluorescence, Fluo-8 calcium dye; AID 463079, 2010; inhibition, % at 5.6 µM; 330,000 compounds, 0.63% hits; parental CHO-K1, ATP-induced calcium, Fluo-8 fluorescence;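 active = inhibition above that plate's mean sample inhibition plus 3 SD, cut at about 26% in these data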
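Measured by: calcium-sensitive Fluo-8 fluorescence / Test system: CHO parental line / Controls: ATP-challenged DMSO wells low, unchallenged DMSO wells high / Measure: % inhibition / Compound: single nominal dose of 5.6 µM per compound / Replicates: single well per compound, no replicates / Reagent: ATP as calcium-mobilizing challenge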
MPTP counter: fluorescence retest of MPTP screen hits in isolated mitochondria, single concentration; shares compounds with MPTP inh; membrane potential, Rhodamine 123 fluorescence; inhibition, % at 10 µM; 5,000 compounds, 78% hits; AID 624504, 2012; in the data active = inhibition above about 22%
MPTP swell DR: mitochondrial permeability transition pore inhibitors, dose response, biochemical, absorbance, uHTS hits | IC50, µM | AID 651561, 2012 | isolated mitochondria swelling | shares compounds with MPTP inh | 780 compounds, 58% hits; in the data active = IC50 below about 20 µM
MPTP cs DR: fluorescent counter-screen in isolated mitochondria, dose response, counter-screen for MPTP inhibitor project, biochemical, fluorescence, uHTS hits. shares compounds with MPTP inh. isolated mitochondria counterscreen, fluorescence read-out. IC50, µM. 780 compounds, 49% hits. AID 651564, 2012; in the data active = IC50 below about 80 µM
Numbers stand for hits; i = inactive; nt = no result given. The list is not random: actives were taken first. Their share in the collection is about 3.8%.

SMILES	OX1R antag-1	MPTP inh	OX1R antag-2	GPR7 antag	CHO parental Ca	MPTP counter	others
FC(F)(F)c1nc(N2CCCC2)ncc1-c1nnnn1-c1ccccc1	i	73	i	i	40	65
COc1ccc(NC(=O)Nc2ccc(F)c(Cl)c2)cc1	i	87	i	i	i	85
O=C(NNc1ccccc1Br)C(O)(c1cccc(C(F)(F)F)c1)c1cccc(C(F)(F)F)c1	i	95	i	i	i	74
C(=N\NC1=Nc2cccc3cccc1c23)/c1ccccc1	i	i	i	i	i	nt
CCCOc1ccc(Cn2cnc3ccccc32)cc1	i	89.0	i	i	i	76.8
CCCc1cc(=O)oc2cc(OCC(=O)NC3CC(C)(C)NC(C)(C)C3)ccc12	i	i	i	i	i	nt
COc1ccc(C(Nc2ccccn2)c2oc(CO)cc(=O)c2O)cc1 (configuration not stated)	i	95.8	i	i	i	i
COc1ccc(-c2noc(CCCCC(=O)N3CCN(c4cc(C)ccc4C)CC3)n2)cc1	37.7	97.0	75.3	nt	73.7	103.7
Cc1ccc(CNc2nc(C)nc3sc4c(c23)CCC4)cc1	i	62	i	i	i	81
COc1ccc(S(=O)(=O)Nc2nnc(Cc3ccc(OC)c(OC)c3)s2)cc1	i	i	i	i	i	nt
COC1(NS(=O)(=O)c2ccc(Br)cc2)C(C)=CC(=O)C=C1C	i	78	i	i	i	i	MPTP swell DR=i;MPTP cs DR=i
O=C(C=Cc1ccc2c(c1)OCO2)OCC=Cc1ccc2c(c1)OCO2	nt	i	nt	nt	nt	nt
CCOC(=O)c1sc(NC(=O)CCN2CCN(C)CC2)c(C(=O)OCC)c1C	i	68.8	i	i	i	i	MPTP swell DR=12.6;MPTP cs DR=i
Cc1nc2ccc(NC(=O)COc3ccccc3[N+](=O)[O-])cc2s1	i	i	i	i	i	nt
COCC(C)n1c(C)cc(C(=O)COC(=O)CCc2nc3ccccc3c(=O)[nH]2)c1C (configuration not stated)	i	i	i	i	i	nt
Cc1ccc(S(=O)(=O)/N=C(/Nc2ccc([N+](=O)[O-])cc2)c2ccccc2)cc1	i	i	i	i	i	nt
CC1(C(=O)Nc2ccc3ccccc3c2)CCC(=O)N1CCOc1ccccc1 (configuration not stated)	nt	i	nt	nt	nt	nt
Cc1nc(N2CCN(c3ccc(Cl)cc3)CC2)[nH]c(=O)c1C	i	i	i	i	i	nt
Cc1ccc(S(=O)(=O)NC(Cc2ccccc2)C(=O)O)cc1C (configuration not stated)	i	i	i	i	i	nt
COc1ccc(/C=C/c2nc(-c3ccccc3O)n[nH]2)cc1	i	56	i	i	i	46
CCCCCCn1c(=O)c(Cc2ccccc2)c(O)c2ccccc21	i	58.3	i	i	i	59.4
Fc1ccccc1COc1cccc(/C=N/n2cnnc2)c1	i	i	i	i	i	nt
Cn1c(=O)[nH]c(=O)c2c1nc([N+](=O)[O-])n2Cc1ccccc1	i	i	i	i	i	nt
O=C(Cn1cc(C(=O)C(F)(F)F)c2ccccc21)N1CCOCC1	i	i	i	i	i	nt
Cc1ccc(Cn2c(N)nc3ccccc32)cc1	i	55	i	i	i	21
O=C(Nc1ccccc1)Nc1ccc(Cl)c(S(=O)(=O)N2CCOCC2)c1	i	62	i	18	i	86
COc1ccc(C[C@H]2CN3C(=NC[C@@H]3C(C)C)N2CCNC(=O)c2ccc(C)c(Br)c2)cc1	i	69	i	i	i	i
